The full list was thinned out, with hits kept by preference.
PKD1 inh – inhibitors of human PKD1 kinase; PKD1 kinase fluorescence polarization assay; inhibition, % (concentration not given with the values); 200,000 compounds, 0.056% hits
Target sequence (Q15139 whole entry, looked up): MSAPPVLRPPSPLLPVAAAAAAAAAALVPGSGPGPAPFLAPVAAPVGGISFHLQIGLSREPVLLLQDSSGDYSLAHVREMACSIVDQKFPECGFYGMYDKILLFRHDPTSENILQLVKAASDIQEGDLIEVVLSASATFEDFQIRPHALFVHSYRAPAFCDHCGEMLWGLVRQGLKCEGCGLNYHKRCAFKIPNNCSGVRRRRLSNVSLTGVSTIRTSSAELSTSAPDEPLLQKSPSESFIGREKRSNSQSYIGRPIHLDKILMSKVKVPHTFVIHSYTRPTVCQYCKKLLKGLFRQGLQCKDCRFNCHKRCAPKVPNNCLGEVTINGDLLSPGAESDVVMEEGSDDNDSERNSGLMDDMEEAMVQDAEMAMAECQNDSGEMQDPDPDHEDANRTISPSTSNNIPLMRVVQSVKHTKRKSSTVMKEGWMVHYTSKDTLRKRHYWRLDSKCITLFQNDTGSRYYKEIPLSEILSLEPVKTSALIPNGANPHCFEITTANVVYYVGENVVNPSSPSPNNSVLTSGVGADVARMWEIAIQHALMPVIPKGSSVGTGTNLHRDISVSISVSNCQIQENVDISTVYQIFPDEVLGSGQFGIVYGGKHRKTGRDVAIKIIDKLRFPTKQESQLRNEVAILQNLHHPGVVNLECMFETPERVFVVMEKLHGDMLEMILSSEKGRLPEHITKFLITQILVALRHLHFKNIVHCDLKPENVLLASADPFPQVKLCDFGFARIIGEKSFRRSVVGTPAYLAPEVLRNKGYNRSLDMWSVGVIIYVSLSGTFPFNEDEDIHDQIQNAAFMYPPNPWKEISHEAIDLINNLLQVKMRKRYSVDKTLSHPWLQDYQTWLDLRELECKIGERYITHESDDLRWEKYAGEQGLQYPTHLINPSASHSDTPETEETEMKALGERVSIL
ABCG2 inh – inhibitors of human ABCG2 transporter, ABCB1 counter-screen. Q9UNQ0. IgMXP3 cells, JC-1 efflux, flow cytometry. inhibition, % at 6.6 µM. 190,000 compounds, 0.1% hits. AID 1325;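 active = inhibition above 80%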;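 note: 0% = DMSO and 100% = nicardipine control wells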
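Test system: IgMXP3 (ABCG2) plus far-red-tagged CCRF-Adr (ABCB1) cells / Amount: 3 million cells/mL in well / Reagent: JC-1 transporter substrate / Timing: 10 min compound exposure, 25 °C / Signal: flow cytometry, 530 nm JC-1 signal / Read-out: percent efflux inhibition, scaled nicardipine 100% to DMSO 0% / Benchmarks: nicardipine as high control, DMSO as low control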
Avidin bead fluor – avidin bead compound fluorescence profile; fluorescence (KMESF) at 10 µM; AID 1775; 220,000 compounds, 0.38% hits; Avidin beads, compound fluorescence 488/530 nm, flow cytometry; stronger effect = higher value; in the data active = fluorescence above about 47
GSH fluor – GSH bead compound fluorescence profile | GSH beads flow cytometry, compound fluorescence 488/530 nm; stronger effect = higher value | fluorescence (KMESF) at 10 µM | 190,000 compounds, 0.25% hits | AID 1776; in the data active = fluorescence above about 89;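 note: glutathione beads carrying GST-tagged Bcl family fusion proteins plus one bare bead set; values are compound well signal with DMSO vehicle wells as background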
ABCB1 block – human ABCB1 inhibition, ABCG2 as counter-screen; inhibition, % at 6.6 µM; CCRF-Adr cells, JC-1 efflux, flow cytometry; P08183; 190,000 compounds, 0.067% hits; in the data active = inhibition above about 40%;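 note: 0% = vehicle and 100% = reference inhibitor; higher value means more JC-1 retained so stronger ABCB1 efflux block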
L major viab – Leishmania major promastigote growth inhibition. Leishmania major promastigotes, resazurin fluorescence viability. AID 1063. 200,000 compounds, 9% hits. inhibition, % at 10 µM;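 note: promastigotes grown with compound for 44 hours at 28 °C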
FP interf 140K – FP interference, PKD inhibitor counter-screen; shares compounds with PKD1 inh; 85 tested, under 10 active; PKD1 FP assay interference counter-screen, fluorescence polarization; inhibition, % at 10 µM; call rule not given here
* marks the source's active call; other numbers are inactive results; . = no result given. Cut-off read from the data, not from the text of the source, unless noted: active = inhibition above about 50%; inactive = the rest.

SMILES	PKD1 inh	ABCG2 inh	Avidin bead fluor	GSH fluor	ABCB1 block	L major viab	FP interf 140K
CCN1CCN(c2nc3c(c(=O)n(C)c(=O)n3C)n2Cc2cccc3ccccc23)CC1	-11	0	11	24	0	13	.
CCc1ccc(/C=C/C(=O)c2cc(Br)ccc(=O)c2O)cc1	-7	-1	13	19	0	11	.
Cc1ccc(C(=O)NNC2=Nc3cccc4cccc2c34)cc1	54*	0	14	19	0	13	-8
COc1cc(-c2nc(-c3ccccc3)c(-c3cc([N+](=O)[O-])ccc3C)[nH]2)cc(OC)c1OC	-1	12	5	15	3	100*	.
CC1=NN(c2nc(-c3ccc(C)cc3)cs2)C(=O)C1N=Nc1cccc(O)c1 (stereo not given)	-5	0	9	23	0	39	.
CCN(CC)S(=O)(=O)c1ccc(N2CCOCC2)c(NC(=O)C23CC4CC(CC(Cl)(C4)C2)C3)c1	-5	10	12	7	2	56*	.
COC(=O)C1=C(N)OC2=C(C(=O)CC(C)(C)C2)C1c1ccccc1OCC#N (stereo not given)	-6	3	10	18	1	3	.
CCC(C)NCCOCCSc1ccc(Cl)cc1 (stereo not given)	-1	1	9	25	0	97*	.
CCOc1cc(/C=N/NS(=O)(=O)c2ccccc2)ccc1OS(=O)(=O)c1ccc(C)cc1	1	9	8	47	0	13	.
CCOc1ccccc1C(=O)N/N=C/c1cccc2cccnc12	1	9	11	24	1	25	.
O=C(CCN(CCO)Cc1ccccc1)Nc1ccc(Br)cc1	6	1	28	17	0	19	.
Cc1c(N/N=C(\C#N)C(=O)c2ccccc2)c(=O)n(-c2ccccc2)n1C	55*	-1	15	9	0	11	3
CS(=O)(=O)N1CCN(c2ccccc2NC(=O)c2ccc(Br)o2)CC1	96*	3	12	25	0	-1	-9
CC(=O)c1cccc(NC(=O)CSCc2ccccc2)c1	-3	1	12	21	-3	-2	.
C/C(Cn1cnc([N+](=O)[O-])n1)=N\NC(=O)c1ccccc1	-9	3	4	34	0	-4	.
Cc1cc(N2CCOCC2)ccc1/C=C1/SC(=O)NC1=O	0	25	9	12	-1	7	.
O=C(COC(=O)CCc1nc2ccccc2c(=O)[nH]1)Nc1ccc(Cl)cn1	.	.	49*	.	.	.	.
CC(OC(=O)c1ccccc1NCc1ccco1)C(=O)Nc1ncc(Cl)cc1Cl (stereo not given)	9	7	30	12	1	-5	.
O=C1CC(N2CCN(c3ccccc3Cl)CC2)C(=O)N1c1ccc(F)cc1 (stereo not given)	51*	2	32	21	0	0	-12
CCn1c(CSc2ncccn2)nnc1SCC(=O)N1CCc2ccccc21	99*	8	11	52	1	-3	-13
O=C1CC(N2CCN(c3ccccc3F)CC2)C(=O)N1c1ccc(F)cc1 (stereo not given)	3	.	.	.	.	-7	.
Clc1ccccc1CN1CCC(Cc2ccccc2)CC1	-1	2	11	13	1	33	.
COC(=O)c1ccccc1OCC(=O)NC1CCCCC1	85*	11	8	32	1	5	-12
Nc1nc2ccc([N+](=O)[O-])c(N)c2s1	97*	3	30	11	0	22	-14
Nc1nc2ccccc2n1/N=C/c1ccc([N+](=O)[O-])s1	52*	30	13	9	0	100*	-12
SMILES	PKD1 inh	ABCG2 inh	Avidin bead fluor	GSH fluor	ABCB1 block	L major viab	FP interf 140K
O=C(c1cc(-c2ccccc2)nc2ccccc12)N1CCN(c2ccccn2)CC1	93*	1	0	30	0	24	-13
CCOC(=O)CC(NS(=O)(=O)Cc1ccccc1)c1ccc(C)cc1 (stereo not given)	3	9	14	4	1	59*	.
O=C1CC(N2CCN(c3ccccc3Cl)CC2)C(=O)N1c1cccc(F)c1 (stereo not given)	109*	1	15	23	0	3	-11
S=C(NCCc1ccccc1)Nc1ccc(Br)cc1	-3	4	10	18	0	15	.
O=C1NCCCc2c1oc1ccc(O)cc21	100*	3	8	11	0	17	-12
Nc1nnc(SCCCC(=O)c2ccc(F)cc2)s1	65*	1	7	18	0	-1	-11
O=c1cccccc1NCc1ccccc1	-3	9	22	24	1	-6	.
COc1cc(/C=C2/C(=O)ON=C2c2ccccc2)ccc1O	-7	-3	9	5	-1	88*	.
CCC(=O)Nc1c2c(nn1-c1ccccc1C)CSC2	81*	-2	29	25	0	-2	-9
CC/C(=N/OC(=O)c1cccc(C)c1)C(=O)c1cccs1	-2	-7	12	10	-3	-10	.
Cc1ccc(Nc2nc(N)c([N+](=O)[O-])c(NCc3ccco3)n2)cc1C	-3	-1	2	6	0	70*	.
O=C(CN1CCCC1)Nc1c2c(nc3ccccc13)N(Cc1ccccc1)CC2	100*	0	35	18	2	51*	-9
COc1cc(C2=NOC(C(=O)NCc3ccco3)C2)cc(OC)c1OC (stereo not given)	112*	2	14	22	-2	-2	-11
CCCn1c(CC)nc([N+](=O)[O-])c1S(=O)(=O)c1ccccc1	0	1	6	24	0	100*	.
CC1CN(C(=O)/C=C/c2ccccc2[N+](=O)[O-])CC(C)O1 (stereo not given)	-4	0	13	16	0	-3	.
Cc1cccc2cc(C#N)c(SCCN3CCCCC3)nc12	-5	.	.	.	.	100*	.
CN(C)CCOc1ccc2c(c1)Sc1ccccc1CC2=O	59*	7	6	44	6	100*	-17
COc1cc(C(=O)c2ccccc2)c(OC)cc1C(=O)Nc1ccc(O)cc1	-4	0	11	12	0	1	.
Cc1ccc(-n2ncc(C(=O)Nc3cc(Cl)ccc3Cl)c2C2CCNCC2)cc1	3	37	10	11	2	-7	.
C=CCOc1cccc(C2C(C(=O)c3ccc(C)o3)=C(O)C(=O)N2c2nccs2)c1 (stereo not given)	76*	1	9	9	0	-10	54*
O=C(CCn1c(=O)[nH]c2ccsc2c1=O)N1CCN(c2cccc(Cl)c2)CC1	-6	1	14	24	0	-2	.
CCCCC(=O)NCc1ccccc1Cl	-17	0	20	11	0	4	.

Compound activity as filed in PubChem BioAssay.
